Measurements of several laboratories.
Lines come from different studies, so protocols differ.
Target: Mitogen-activated protein kinase kinase kinase 2 (MAP3K2, Homo sapiens, UniProt Q9Y2U5)
Sequence (Q9Y2U5 1-619, as in one of the studies): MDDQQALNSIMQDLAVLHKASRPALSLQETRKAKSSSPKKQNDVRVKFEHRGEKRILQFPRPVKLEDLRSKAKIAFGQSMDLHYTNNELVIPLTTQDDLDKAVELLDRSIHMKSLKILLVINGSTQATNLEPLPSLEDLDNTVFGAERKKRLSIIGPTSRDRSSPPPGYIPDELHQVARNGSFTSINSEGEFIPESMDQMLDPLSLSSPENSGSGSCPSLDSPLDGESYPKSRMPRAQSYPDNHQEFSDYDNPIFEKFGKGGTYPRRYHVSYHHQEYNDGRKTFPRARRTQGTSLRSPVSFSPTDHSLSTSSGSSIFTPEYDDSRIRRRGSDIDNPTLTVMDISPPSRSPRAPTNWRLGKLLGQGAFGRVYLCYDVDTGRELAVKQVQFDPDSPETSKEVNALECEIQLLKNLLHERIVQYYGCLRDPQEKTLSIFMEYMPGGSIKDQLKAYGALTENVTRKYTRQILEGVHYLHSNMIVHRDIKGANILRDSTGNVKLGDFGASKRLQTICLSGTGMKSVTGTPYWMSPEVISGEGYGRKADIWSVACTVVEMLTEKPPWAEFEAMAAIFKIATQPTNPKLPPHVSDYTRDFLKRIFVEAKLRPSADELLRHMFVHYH

SMILES	test	system	conditions	measurement	value
CC(C)(O)[C@H]1CC[C@H](Nc2ccc3ncc(-c4cccc(C(F)(F)F)c4)n3n2)CC1	enzyme activity, inhibitor		1 µM	remaining activity	95.8%
O=C(Nc1cnn(-c2csc(C(=O)NC3COC3)c2)c1)Nc1ccccc1Cl	enzyme activity, inhibitor		5 µM	remaining activity	110%
COc1cc(Cl)c(C(=O)N[C@@H](CN[C@H]2CC[C@@H](N)CC2)Cc2ccc(C#N)cc2)cc1-c1ccc(CN[C@H](C)c2ccc(C)cc2)o1	enzyme activity, inhibitor		1 µM	remaining activity	110%
O=C1NC(=O)c2cc(Nc3ccc(F)cc3)c(Nc3ccc(F)cc3)cc21	cell-free assay		0.5 µM	remaining signal	94.8%
Cc1nc(C2CCN(C(=O)c3ccc(OC(F)(F)F)cc3N)CC2)c2ncc(N3CCN(C)CC3)cc2n1	cell-free assay, competition with immobilised ligand		1 µM	remaining binding	100%
Cc1ccc(C(=O)Nc2ccc(CN3CCN(C)CC3)c(C(F)(F)F)c2)cc1C#Cc1cnc2cccnn12	enzyme activity, inhibitor		23.5 nM	remaining activity	55%
CCOc1cc(-c2nncn2C)ccc1Nc1ncc2cc(C)nc(NCC(C)(C)C)c2n1	cell-free assay, TR-FRET		1 µM	inhibition	≤ 15%
O=C1Nc2ccc(Cl)cc2C1=Cc1cc(Cl)c(O)c(Cl)c1	cell-free assay		0.5 µM	remaining signal	95.7%
CN(C)C(=O)Cn1cc(-c2nc([C@@](C)(c3ccc(-c4cnc(N)nc4)cc3)C3CC3)no2)cn1	cell-free assay, competition with immobilised ligand		1 µM	remaining binding	94%
COc1cc2c(Nc3ccc(Br)cc3F)ncnc2cc1OCC1CCN(C)CC1	cell-free assay		0.5 µM	remaining signal	108%
O=c1nc(-c2ccccn2)sc2ccccc12	binding, competition with immobilised ligand		1 µM	remaining binding	92%
CC(C)(C)c1nc(-c2cccc(NS(=O)(=O)c3c(F)cccc3F)c2F)c(-c2ccnc(N)n2)s1	enzyme activity, inhibitor, radiometric		1 µM	remaining activity	57%
O=C(NCc1ncc(C(F)(F)F)cc1Cl)c1ccc2c(c1)C1(CCS(=O)(=O)CC1)[C@H](C1CC1)N2S(=O)(=O)c1ccc(F)cc1	cell-free assay, competition with immobilised ligand		1 µM	remaining binding	66%
CCN1CCN(Cc2ccc(NC(=O)c3ccc(C)c(Oc4ccnc5[nH]ccc45)c3)cc2C(F)(F)F)CC1	target engagement in cells, inhibitor, chemoproteomics	Huh-7	1 µM	inhibition	-39%
